One block for each molecule: values may come before it.
Columns and labels:
[1] = AUClast in ICR mouse at 10 mg/kg, po; format: ADME, organism-based; set-up: time 0 - last, dose 10 mg/kg, route oral; details: plasma
[2] = Cytotoxicity against mouse […] cells assessed as cell viability at 10 uM after 24 hrs by MTT assay; format: cell-based; details: read-out: Activity
[3] = Metabolic stability in human liver microsomes at 1 uM after 30 mins by LC/MS analysis; format: ADME, Microsome; details: read-out: Stability
Procedure, shortened: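 Pooled human liver microsomes (0.5 mg/mL protein), compound at 1 μM, 1.2 mM NADPH, 100 mM phosphate pH 7.4, 37 °C with shaking for 30 min, in duplicate. Stopped with ice-cold acetonitrile containing internal standard, centrifuged, supernatant analysed by LC–MS/MS for % remaining.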

[4] = Tmax in ICR mouse at 10 mg/kg, po; format: ADME, organism-based; set-up: dose 10 mg/kg, route oral; details: in vivo
HT-22 [5] = assay: Neuroprotective activity against in mouse HT22 cells assessed as inhibition of amyloid beta-induced toxicity at 10 uM incubated for 10 mins prior to amyloid beta-challenge measured after 24 hrs by MTT assay; format: functional
Procedure, shortened: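 HT-22 mouse hippocampal cells (DMEM, 10% FBS), 5000 per well, seeded a day before. Compound solution at 10 μM added 10 min before amyloid beta 1–42 solution at 10 μM, then 24 h at 37 °C. MTT 2 h, then acidified Triton/isopropanol for 1 h at RT, A570. Vehicle subtracted; % inhibition versus Aβ-treated vehicle; viability from wells without Aβ.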

[6] = Cmax in ICR mouse at 10 mg/kg, po; format: ADME, organism-based; set-up: dose 10 mg/kg, route oral; details: in vivo
Plasma = assay: (§1) Metabolic stability in rat plasma at 0.5 ug/ml after 2 hrs by LC/MS analysis; format: ADME, cell-free; details: 2 h
Procedure, shortened: (§2)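 Drug-free rat plasma spiked from acetonitrile stock to 0.5 μg/mL, held at 37 °C with shaking for 0, 15, 30, 60 and 120 min. Quenched with 2 volumes of acetonitrile containing carbamazepine internal standard, centrifuged, supernatant quantified by LC–MS/MS.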

[7] = Cmax in Sprague-Dawley rat at 3 mg/kg, ip; format: ADME, organism-based; set-up: dose 3 mg/kg, route intraperitoneal; details: in vivo
HT-22 [8] = assay: Inhibition of mPTP in mouse HT22 cells assessed as recovery in amyloid beta-suppressed ATP level at 5 uM incubated for 10 mins prior to amyloid beta-challenge measured for 7 hrs relative to control; format: cell-based; set-up: scale not given: the % may be the effect or the level left
Procedure, shortened: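 HT-22 mouse hippocampal cells, grown in DMEM with 10% FBS at 37 °C and 5% CO2, were seeded the day before. Compound (10 µM solution) added 10 min before amyloid beta 1-42 (10 µM solution), then 7 h at 37 °C. Lysates normalised to equal protein by BCA, and ATP measured with a luciferase kit. % recovery is relative to the amyloid-treated vehicle. Viability is from ATP without amyloid beta.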

[9] = AUC (0 to infinity) in Sprague-Dawley rat at 3 mg/kg, ip; format: ADME, organism-based; set-up: dose 3 mg/kg, route intraperitoneal, time infinity; details: plasma
[10] = Cytotoxicity against mouse […] cells assessed as cell viability at 5 uM; format: cell-based; details: HT22 cells, read-out: Activity
[11] = Tmax in Sprague-Dawley rat at 3 mg/kg, ip; format: ADME, organism-based; set-up: dose 3 mg/kg, route intraperitoneal; details: in vivo
HT-22 [12] = assay: Inhibition of mPTP in mouse HT22 cells assessed as reduction in amyloid beta-induced mitochondrial membrane damage at 10 uM incubated for 10 mins prior to amyloid beta-challenge measured every 1 hr for 3 hrs by JC-1 based fluorometric analysis; format: cell-based; set-up: scale not given: the % may be the effect or the level left
Procedure, shortened: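 HT-22 cells, 30,000 per well, seeded a day earlier, loaded with 7.5 μM JC-1 (final) in phenol red-free Opti-MEM for 1 h 15 min at 37 °C, then PBS-washed. Compound solution at 10 μM for 10 min at 37 °C, then amyloid beta 1–42 solution at 10 μM. Red (ex/em 530/580) and green (485/530) fluorescence read hourly for 3 h. Green/red ratio change normalised to vehicle as 100%.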

[13] = Terminal half life in Sprague-Dawley rat at 3 mg/kg, ip; format: ADME, organism-based; set-up: dose 3 mg/kg, route intraperitoneal; details: in vivo, read-out: beta t1/2
[14] = AUClast in Sprague-Dawley rat at 3 mg/kg, ip; format: ADME, organism-based; set-up: dose 3 mg/kg, route intraperitoneal, time 0 - last; details: plasma
[15] = Ratio of drug uptake in brain to drug uptake in plasma in ICR mouse at 10 mg/kg, po; format: ADME, organism-based; set-up: dose 10 mg/kg, route oral; details: read-out: BPR
[16] = Terminal half life in Sprague-Dawley rat at 10 mg/kg, iv; format: ADME, organism-based; set-up: dose 10 mg/kg, route intravenous; details: in vivo, read-out: beta t1/2
Procedure, shortened: (§3)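 Male Sprague-Dawley rats dosed 10 mg/kg iv (n = 3) or orally (n = 4). Carotid blood sampled at 0, 1 min (iv only), 5 min, 15 min, 0.5, 1, 2, 4, 6 and 8 h. Plasma analysed by LC-MS/MS after acetonitrile precipitation with internal standard (LLOQ 5 ng/mL). Parameters from non-compartmental analysis. Values are mean ± SD.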

[17] = Cmax in Sprague-Dawley rat at 10 mg/kg, po; format: ADME, organism-based; set-up: dose 10 mg/kg, route oral; details: in vivo; procedure, shortened: as §3
[18] = as §1; format: ADME, cell-free; details: read-out: Stability; procedure, shortened: as §2
[19] = Tmax in Sprague-Dawley rat at 10 mg/kg, po; format: ADME, organism-based; set-up: dose 10 mg/kg, route oral; details: in vivo; procedure, shortened: as §3
[20] = Ratio of drug uptake in brain to drug uptake in plasma in Sprague-Dawley rat at 10 mg/kg, iv; format: ADME, organism-based; set-up: dose 10 mg/kg, route intravenous; details: read-out: BPR
Procedure, shortened: (§4)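 Male Sprague-Dawley rats given 10 mg/kg iv or orally. Brain-to-plasma concentration ratio taken 2 h after dosing. Concentrations measured by LC-MS/MS.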

[21] = AUClast in Sprague-Dawley rat at 10 mg/kg, iv; format: ADME, organism-based; set-up: time 0 - last, dose 10 mg/kg, route intravenous; details: plasma
Procedure, shortened: (§5)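 Male Sprague Dawley rats received 10 mg/kg intravenously (n = 3) or orally (n = 4). Blood was drawn via the carotid artery at 0, 1 min (IV only), 5 and 15 min, and 0.5, 1, 2, 4, 6 and 8 h. Plasma was precipitated with acetonitrile containing internal standard and analysed by LC–MS/MS (LLOQ 5 ng/mL). Parameters came from non-compartmental analysis; AUClast used the trapezoidal rule. Values are mean ± SD.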

[22] = AUC (0 to infinity) in Sprague-Dawley rat at 10 mg/kg, po; format: ADME, organism-based; set-up: time infinity, dose 10 mg/kg, route oral; details: plasma
[23] = Clearance in Sprague-Dawley rat at 10 mg/kg, iv; format: ADME, organism-based; set-up: dose 10 mg/kg, route intravenous; details: in vivo; procedure, shortened: as §3
[24] = Terminal half life in Sprague-Dawley rat at 10 mg/kg, po; format: ADME, organism-based; set-up: dose 10 mg/kg, route oral; details: in vivo, read-out: beta t1/2; procedure, shortened: as §3
[25] = Clearance in Sprague-Dawley rat at 10 mg/kg, po; format: ADME, organism-based; set-up: dose 10 mg/kg, route oral; details: in vivo; procedure, shortened: as §3
[26] = Bioavailability in Sprague-Dawley rat at 10 mg/kg, po; details: in vivo
[27] = AUClast in Sprague-Dawley rat at 10 mg/kg, po; format: ADME, organism-based; set-up: time 0 - last, dose 10 mg/kg, route oral; details: plasma; procedure, shortened: as §5
[28] = AUC (0 to infinity) in Sprague-Dawley rat at 10 mg/kg, iv; format: ADME, organism-based; set-up: time infinity, dose 10 mg/kg, route intravenous; details: plasma
[29] = Ratio of drug uptake in brain to drug uptake in plasma in Sprague-Dawley rat at 10 mg/kg, po; format: ADME, organism-based; set-up: dose 10 mg/kg, route oral; details: read-out: BPR; procedure, shortened: as §4
[30] = Apparent volume of distribution at steady state in Sprague-Dawley rat at 10 mg/kg, iv; format: ADME, organism-based; set-up: dose 10 mg/kg, route intravenous; details: in vivo, read-out: Vdss(app); procedure, shortened: as §3
[31] = Cmax in Sprague-Dawley rat at 10 mg/kg, iv; format: ADME, organism-based; set-up: dose 10 mg/kg, route intravenous; details: in vivo; procedure, shortened: as §3

Structure (SMILES): C(=N\OC1CN2CCC1CC2)/c1ccccc1OCc1ccccc1 (centres undefined)
AUC(0-t) [1]: 0.525 µg·h/mL
viability at 24 h, 10 µM [2]: 84%
remaining at 0.5 h, 1 µM [3]: 85%
Tmax [4]: 5 min
inhibition at 10 µM (HT-22 [5]): 0%
Cmax [6]: 0.33 µg/mL
Stability (Plasma): Stable
Cmax [7]: 0.524 µg/mL
Activity (HT-22 [8]): 13%
AUC(0-inf) [9]: 0.99 µg·h/mL
viability at 5 µM [10]: 92%
Tmax [11]: 0.417 h
Activity (HT-22 [12]): 59%
half-life [13]: 6.1 h
AUC(0-t) [14]: 0.93 µg·h/mL
Kp [15]: 273

Structure (SMILES): C(=N\OC1CCN(Cc2ccccc2)C1)/c1ccccc1OCc1ccccc1 (centres undefined)
Activity (HT-22 [8]): -137%
viability at 5 µM [10]: 99%
Activity (HT-22 [12]): 38%

Structure (SMILES): Fc1cccc(COc2ccccc2/C=N/OC2CN3CCC2CC3)c1 (centres undefined)
Activity (HT-22 [12]): 75%

Structure (SMILES): CN1CCC(O/N=C/c2ccccc2OCc2ccccc2)C1 (centres undefined)
Activity (HT-22 [12]): 69%

Structure (SMILES): CN1CCCC(O/N=C/c2ccccc2OCc2ccc(Cl)c(Cl)c2)C1 (centres undefined)
Activity (HT-22 [12]): 62%

Structure (SMILES): FC(F)(F)c1cccc(/C=N/OC2CCN(Cc3ccccc3)C2)c1 (centres undefined)
Activity (HT-22 [12]): 123%

Structure (SMILES): CC(C)N1CCC(O/N=C/c2ccccc2OCc2ccccc2)C1 (centres undefined)
Activity (HT-22 [8]): -93%
viability at 5 µM [10]: 67%
Activity (HT-22 [12]): 19%

Structure (SMILES): CC(C)N1CCC(O/N=C/c2ccccc2OCc2ccc(Cl)cc2Cl)C1 (centres undefined)
Activity (HT-22 [12]): 61%

Structure (SMILES): Clc1ccc(COc2ccccc2/C=N/OC2CCN(Cc3ccccc3)C2)c(Cl)c1 (centres undefined)
Activity (HT-22 [12]): 61%

Structure (SMILES): COc1ccccc1/C=N/OC1CCN(C)C1 (centres undefined)
Activity (HT-22 [12]): 147%

Structure (SMILES): FC(F)(F)c1cccc(COc2ccccc2/C=N/OC2CN3CCC2CC3)c1 (centres undefined)
Activity (HT-22 [12]): 90%

Structure (SMILES): COc1ccccc1/C=N/OC1CCCN(C)C1 (centres undefined)
Activity (HT-22 [12]): 257%

Structure (SMILES): Clc1cccc(Cl)c1COc1ccccc1/C=N/OC1CN2CCC1CC2 (centres undefined)
Activity (HT-22 [12]): 96%

Structure (SMILES): FC(F)(F)c1ccc(COc2ccccc2/C=N/OC2CN3CCC2CC3)cc1 (centres undefined)
Activity (HT-22 [12]): 85%

Structure (SMILES): Fc1cccc(/C=N/OC2CN3CCC2CC3)c1 (centres undefined)
Activity (HT-22 [12]): 92%

Structure (SMILES): COc1ccccc1/C=N/OC1CCN(C(C)C)C1 (centres undefined)
Activity (HT-22 [12]): 55%

Structure (SMILES): CN1CCCC(O/N=C/c2ccccc2OCc2ccccc2)C1 (centres undefined)
Activity (HT-22 [8]): 15%
viability at 5 µM [10]: 112%
Activity (HT-22 [12]): 29%

Structure (SMILES): Fc1cccc(COc2ccccc2/C=N/OC2CCN(Cc3ccccc3)C2)c1 (centres undefined)
Activity (HT-22 [8]): -201%
viability at 5 µM [10]: 74%
Activity (HT-22 [12]): 42%

Structure (SMILES): Brc1cccc(/C=N/OC2CN3CCC2CC3)c1 (centres undefined)
Activity (HT-22 [12]): 95%

Structure (SMILES): COc1cccc(/C=N/OC2CN3CCC2CC3)c1 (centres undefined)
Activity (HT-22 [12]): 86%

Structure (SMILES): Clc1cccc(COc2ccccc2/C=N/OC2CN3CCC2CC3)c1 (centres undefined)
Activity (HT-22 [12]): 101%

Structure (SMILES): C(=N\OC1CN2CCC1CC2)/c1cccc(OCc2ccccc2)c1 (centres undefined)
Activity (HT-22 [12]): 121%

Structure (SMILES): C(=N\OC1CN2CCC1CC2)/c1ccccc1Oc1ccccc1 (centres undefined)
Activity (HT-22 [12]): 84%

half-life [16]: 2.35 h
remaining at 0.5 h, 1 µM [3]: 47.8%
Cmax [17]: 0.57 µg/mL
remaining at 2 h, 0.5 ug/ml [18]: 111%
Tmax [19]: 2 h
Kp [20]: 14.6
AUC(0-t) [21]: 5.89 µg·h/mL
AUC(0-inf) [22]: 2.39 µg·h/mL
clearance [23]: 1.68 L/h/kg
half-life [24]: 2.92 h
CL/F [25]: 4.33 L/h/kg
bioavailability [26]: 38.1%
AUC(0-t) [27]: 1.96 µg·h/mL
AUC(0-inf) [28]: 6.28 µg·h/mL
Kp [29]: 0.29
Vd [30]: 2.87 L/kg
Cmax [31]: 44.5 µg/mL
Structure (SMILES): Clc1ccc(COc2ccccc2/C=N/OC2CCN(Cc3ccccc3)C2)cc1Cl (centres undefined)
viability at 24 h, 10 µM [2]: 129%
inhibition at 10 µM (HT-22 [5]): 149%
Activity (HT-22 [8]): 104%
viability at 5 µM [10]: 83%
Activity (HT-22 [12]): 41%

Structure (SMILES): Clc1ccc(COc2ccccc2/C=N/OC2CN3CCC2CC3)c(Cl)c1 (centres undefined)
Activity (HT-22 [12]): 69%

— ChEMBL document CHEMBL2331084, “Synthesis and evaluation of oxime derivatives as modulators for amyloid beta-induced mitochondrial dysfunction” (Eur J Med Chem, 2013)
